Reference: ChEMBL document CHEMBL5032506, “Identification of Transthyretin Tetramer Kinetic Stabilizers That Are Capable of Inhibiting the Retinol-Dependent Retinol Binding Protein 4-Transthyretin Interaction: Potential Novel Therapeutics for Macular Degeneration, Transthyretin Amyloidosis, and Their Common Age-Related Comorbidities” (J Med Chem, 2021)
The source made the active and inactive calls. The calls are words filed in the database; no cut-off is given here.

Columns and labels:
Transthyretin [1] = target: T1, Transthyretin (Homo sapiens, UniProt P02766); experiment: Stabilization of human plasma TTR assessed as supression of low pH mediated TTR aggregate formation at 50 uM using pH 4 buffer; format: cell-free
Transthyretin [2] = target: T1, Transthyretin; experiment: Stabilization of human plasma TTR assessed as inhibition of formation of high molecular weight forms of TTR with acetate buffer at pH 4 by measured at 50 uM after 72 hrs by acid-induced aggregation assay; format: cell-free
Transthyretin [3] = target: T1, Transthyretin; experiment: Stabilization of human plasma TTR assessed as increase in dimer band intensity at 50 uM measured after 72 hrs by Western blotting analysis; format: cell-free
Mus musculus [4] = experiment: Effect of TTR level in po dosed mouse serum; format: functional, organism-based
Mus musculus [5] = experiment: Reduction in serum RBP4 level in mouse measured at 25 mg/kg, po after 1 hr
Mus musculus [6] = experiment: Reduction in serum RBP4 level in mouse measured at 25 mg/kg, po after 2 hrs
Transthyretin [7] = target: T1, Transthyretin; experiment: Stabilization of human plasma TTR assessed as supression of low pH mediated TTR aggregate formation at 50 uM using pH 4.0 buffer
Transthyretin [8] = target: T1, Transthyretin; experiment: Binding affinity to human plasma TTR tetramer assessed as displacement of diclofenac-coupled FITC by fluorescence polarization assay; format: cell-free
[9] = target: Retinol-binding protein 4 (Homo sapiens, UniProt P02753); experiment: Displacement of [3H]-all trans retinol from human urine biotinylated RBP4 incubated for 16 hrs measured by Scintillation Proximity Assay
[10] = Solubility of the compound at pH 7.4 in PBS; format: physicochemical
Summary of the method: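 Kinetic solubility in PBS, pH 7.4. Values above 200 μM are capped at the top assay concentration, 200 μM.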

CYP2C9 = CYP2C9 (Homo sapiens, UniProt P11712); experiment: Inhibition of CYP2C9 (unknown origin) at 10 uM relative to control; format: ADME
Cytochrome P450 2C19 = Cytochrome P450 2C19 (Homo sapiens, UniProt P33261); experiment: (§1) Inhibition of CYP2C19 (unknown origin) at 10 uM relative to control; format: ADME; conditions: 10 µM
CYP2D6 = CYP2D6 (Homo sapiens, UniProt P10635); experiment: Inhibition of CYP2D6 (unknown origin) at 10 uM relative to control; format: ADME
Cytochrome P450 3A4 = Cytochrome P450 3A4 (Homo sapiens, UniProt P08684); experiment: (§2) Inhibition of CYP3A4 (unknown origin) at 10 uM relative to control; format: ADME; conditions: 10 µM
[11] = Plasma protein binding in human; format: ADME, cell-free
[12] = Microsomal stability in human liver microsomes assessed as intrinsic clearance; format: ADME, Microsome
[13] = Microsomal stability in human liver microsomes assessed as parent compound remaining measured after 30 min; format: ADME, Microsome; conditions: 0.5 h
CYP2C19 = CYP2C19 (Homo sapiens, UniProt P33261); experiment: as §1; format: ADME
[14] = Plasma protein binding in rat; format: ADME, cell-free
Mus musculus [15] = experiment: Reduction in serum RBP4 level in mouse measured at 25 mg/kg, po after 6 hrs; format: functional
Summary of the method: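 Balb/c mice given a single oral dose, 25 mg/kg, in 0.9% NaCl/2% Tween 80, with a vehicle group. […] Three to eight mice per group; mean ± SD.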

[16] = Microsomal stability in rat liver microsomes assessed as parent compound remaining measured after 30 min; format: ADME, Microsome; conditions: 0.5 h
[17] = Microsomal stability in mouse liver microsomes assessed as parent compound remaining measured after 30 min; format: ADME, Microsome; conditions: 0.5 h
CYP3A4 = CYP3A4 (Homo sapiens, UniProt P08684); experiment: as §2; format: ADME
Mus musculus [18] = experiment: Reduction in serum RBP4 level in mouse measured at 25 mg/kg, po administered as single dose measured after 2 hrs; format: functional
[19] = Clearance in male CD-1 mouse at 2 mg/kg, iv; format: ADME, organism-based; conditions: in vivo
Summary of the method: (§3)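 Adult male CD-1 mice, drug naïve, three per group; single 2 mg/kg IV bolus in 3% dimethylacetamide/45% PEG300/12% ethanol/40% sterile water. Compound measured in blood over time. CL is total body clearance, t1/2 is the terminal elimination phase half-life, Vss is volume of distribution at steady state. Reported as mean (SD).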

[20] = Half life in male CD-1 mouse at 2 mg/kg, iv; format: ADME, organism-based; conditions: in vivo; summary of the method: as §3
[21] = Volume of distribution at steady state in male CD-1 mouse at 2 mg/kg, iv; format: ADME, organism-based; conditions: in vivo, read-out: Vdss; summary of the method: as §3
[22] = AUClast in male CD-1 mouse at 2 mg/kg, iv; format: ADME, organism-based; set-up: route intravenous, time 0 - last, dose 2 mg/kg; conditions: in vivo
Summary of the method: (§4)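 Groups of three drug-naive adult male CD-1 mice; IV dose 2 mg/kg in 3% dimethylacetamide/45% PEG300/12% ethanol/40% sterile water; PO dose 5 mg/kg in 2% Tween 80 in 0.9% saline. Compound measured in blood; AUC_last to last quantifiable time point, AUC_INF extrapolated to infinity; Cmax is maximum observed blood concentration. Mean (SD).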

[23] = AUC in male CD-1 mouse at 2 mg/kg, iv; format: ADME, organism-based; set-up: dose 2 mg/kg; conditions: in vivo; summary of the method: as §4
[24] = target: Voltage-gated inwardly rectifying potassium channel KCNH2 (Homo sapiens, UniProt Q12809); experiment: Inhibition of human ERG
[25] = Cmax in male CD-1 mouse at 5 mg/kg, po; format: ADME, organism-based; set-up: route oral, dose 5 mg/kg; conditions: in vivo; summary of the method: as §4
[26] = Half life in male CD-1 mouse at 5mg/kg, po; format: ADME, organism-based; conditions: in vivo
Summary of the method: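 Adult male CD-1 mice, drug naïve, three per group; single 5 mg/kg oral dose in 2% Tween 80 in 0.9% saline. Blood compound levels followed over time; apparent terminal-phase half-life reported as mean (SD).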

[27] = AUClast in male CD-1 mouse at 5 mg/kg, po; format: ADME, organism-based; set-up: time 0 - last, route oral, dose 5 mg/kg; conditions: in vivo; summary of the method: as §4
[28] = AUC (infinity) in male CD-1 mouse at 5 mg/kg, po; format: ADME, organism-based; set-up: time infinity, route oral, dose 5 mg/kg; conditions: in vivo; summary of the method: as §4
[29] = target: T2, Peroxisome proliferator-activated receptor gamma (Homo sapiens, UniProt P37231); experiment: Activity at PPARgamma (unknown origin)
T2 sequence (P37231 whole entry): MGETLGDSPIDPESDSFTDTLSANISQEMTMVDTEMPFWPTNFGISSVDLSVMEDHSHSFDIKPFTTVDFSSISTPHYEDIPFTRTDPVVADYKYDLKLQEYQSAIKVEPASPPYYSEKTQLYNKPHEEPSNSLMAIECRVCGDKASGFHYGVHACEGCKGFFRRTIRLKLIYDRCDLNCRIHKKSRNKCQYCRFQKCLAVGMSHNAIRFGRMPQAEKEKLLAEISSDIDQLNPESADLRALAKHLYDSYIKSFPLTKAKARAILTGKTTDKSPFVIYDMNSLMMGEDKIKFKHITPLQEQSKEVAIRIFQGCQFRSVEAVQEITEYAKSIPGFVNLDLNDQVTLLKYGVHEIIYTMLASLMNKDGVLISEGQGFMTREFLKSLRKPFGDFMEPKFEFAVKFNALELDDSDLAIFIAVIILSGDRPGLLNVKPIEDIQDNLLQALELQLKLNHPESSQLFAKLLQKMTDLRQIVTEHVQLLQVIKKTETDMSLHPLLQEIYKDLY

in vivo = conditions: male, CD-1, mouse, iv, 2 mg/kg
[30] = Disruption of retional-induced bacterially expressed MBP-tagged RBP4-TTR (unknown origin) protein-protein interaction measured by d2 dye based HTFR assay; set-up: species or system Homo sapiens

Chain of Cytochrome P450 3A4 (P08684 whole entry): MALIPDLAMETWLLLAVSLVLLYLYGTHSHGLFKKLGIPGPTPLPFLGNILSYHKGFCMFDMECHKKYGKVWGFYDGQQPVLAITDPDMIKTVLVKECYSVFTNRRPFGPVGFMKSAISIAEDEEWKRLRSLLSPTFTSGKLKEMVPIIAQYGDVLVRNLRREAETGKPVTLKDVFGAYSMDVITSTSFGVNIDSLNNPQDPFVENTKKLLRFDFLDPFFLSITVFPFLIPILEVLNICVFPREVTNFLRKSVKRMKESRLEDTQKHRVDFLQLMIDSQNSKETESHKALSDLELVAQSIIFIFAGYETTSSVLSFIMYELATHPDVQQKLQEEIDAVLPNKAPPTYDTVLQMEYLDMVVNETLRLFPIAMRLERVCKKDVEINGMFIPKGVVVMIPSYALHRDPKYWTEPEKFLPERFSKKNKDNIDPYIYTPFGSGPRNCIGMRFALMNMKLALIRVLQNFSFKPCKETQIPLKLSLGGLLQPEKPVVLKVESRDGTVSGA
Chain of CYP2C19 (P33261 whole entry): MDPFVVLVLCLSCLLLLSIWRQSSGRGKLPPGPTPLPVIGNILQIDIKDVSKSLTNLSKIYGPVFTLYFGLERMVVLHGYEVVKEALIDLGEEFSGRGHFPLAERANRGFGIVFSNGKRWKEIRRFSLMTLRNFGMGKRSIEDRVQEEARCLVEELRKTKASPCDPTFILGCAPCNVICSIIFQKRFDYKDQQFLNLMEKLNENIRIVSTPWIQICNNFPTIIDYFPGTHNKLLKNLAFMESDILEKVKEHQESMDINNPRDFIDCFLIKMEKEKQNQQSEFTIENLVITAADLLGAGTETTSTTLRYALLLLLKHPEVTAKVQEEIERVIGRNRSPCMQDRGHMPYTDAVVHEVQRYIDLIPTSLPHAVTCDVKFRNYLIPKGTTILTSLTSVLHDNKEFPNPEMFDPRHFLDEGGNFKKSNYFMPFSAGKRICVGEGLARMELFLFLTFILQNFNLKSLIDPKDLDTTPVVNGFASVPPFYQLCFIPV
Chain of CYP2C9 (P11712 whole entry): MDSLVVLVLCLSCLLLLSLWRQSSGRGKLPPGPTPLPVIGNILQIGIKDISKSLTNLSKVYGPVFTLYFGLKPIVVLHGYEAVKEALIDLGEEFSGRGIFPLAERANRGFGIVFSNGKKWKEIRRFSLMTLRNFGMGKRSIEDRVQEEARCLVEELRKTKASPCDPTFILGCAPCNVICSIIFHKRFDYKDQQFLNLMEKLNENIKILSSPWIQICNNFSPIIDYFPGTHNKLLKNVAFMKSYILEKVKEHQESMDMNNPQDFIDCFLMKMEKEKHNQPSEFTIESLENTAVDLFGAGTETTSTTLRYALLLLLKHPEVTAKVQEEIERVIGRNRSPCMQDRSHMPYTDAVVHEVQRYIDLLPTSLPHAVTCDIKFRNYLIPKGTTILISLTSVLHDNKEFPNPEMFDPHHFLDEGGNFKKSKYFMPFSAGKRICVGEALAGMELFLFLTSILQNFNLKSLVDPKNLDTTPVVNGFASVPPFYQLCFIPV
Chain of CYP2D6 (P10635 whole entry): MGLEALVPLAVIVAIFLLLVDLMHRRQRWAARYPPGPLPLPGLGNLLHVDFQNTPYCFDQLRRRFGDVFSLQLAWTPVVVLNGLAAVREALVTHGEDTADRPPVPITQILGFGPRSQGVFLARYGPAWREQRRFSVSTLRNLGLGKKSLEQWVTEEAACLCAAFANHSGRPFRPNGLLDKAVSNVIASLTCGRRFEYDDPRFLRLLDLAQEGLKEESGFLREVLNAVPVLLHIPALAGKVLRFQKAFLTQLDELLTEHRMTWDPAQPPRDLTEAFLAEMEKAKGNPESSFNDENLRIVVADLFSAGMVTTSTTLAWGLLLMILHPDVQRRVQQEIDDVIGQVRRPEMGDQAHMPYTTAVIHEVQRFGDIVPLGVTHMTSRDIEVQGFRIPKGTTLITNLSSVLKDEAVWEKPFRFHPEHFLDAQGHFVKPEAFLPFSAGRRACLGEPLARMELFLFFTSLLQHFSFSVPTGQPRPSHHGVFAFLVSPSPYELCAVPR
Chain of CYP3A4 (P08684 whole entry): as the sequence (P08684 whole entry) above
Chain of Cytochrome P450 2C19 (P33261 whole entry): as the sequence (P33261 whole entry) above
Chain of Voltage-gated inwardly rectifying potassium channel KCNH2 (Q12809 whole entry): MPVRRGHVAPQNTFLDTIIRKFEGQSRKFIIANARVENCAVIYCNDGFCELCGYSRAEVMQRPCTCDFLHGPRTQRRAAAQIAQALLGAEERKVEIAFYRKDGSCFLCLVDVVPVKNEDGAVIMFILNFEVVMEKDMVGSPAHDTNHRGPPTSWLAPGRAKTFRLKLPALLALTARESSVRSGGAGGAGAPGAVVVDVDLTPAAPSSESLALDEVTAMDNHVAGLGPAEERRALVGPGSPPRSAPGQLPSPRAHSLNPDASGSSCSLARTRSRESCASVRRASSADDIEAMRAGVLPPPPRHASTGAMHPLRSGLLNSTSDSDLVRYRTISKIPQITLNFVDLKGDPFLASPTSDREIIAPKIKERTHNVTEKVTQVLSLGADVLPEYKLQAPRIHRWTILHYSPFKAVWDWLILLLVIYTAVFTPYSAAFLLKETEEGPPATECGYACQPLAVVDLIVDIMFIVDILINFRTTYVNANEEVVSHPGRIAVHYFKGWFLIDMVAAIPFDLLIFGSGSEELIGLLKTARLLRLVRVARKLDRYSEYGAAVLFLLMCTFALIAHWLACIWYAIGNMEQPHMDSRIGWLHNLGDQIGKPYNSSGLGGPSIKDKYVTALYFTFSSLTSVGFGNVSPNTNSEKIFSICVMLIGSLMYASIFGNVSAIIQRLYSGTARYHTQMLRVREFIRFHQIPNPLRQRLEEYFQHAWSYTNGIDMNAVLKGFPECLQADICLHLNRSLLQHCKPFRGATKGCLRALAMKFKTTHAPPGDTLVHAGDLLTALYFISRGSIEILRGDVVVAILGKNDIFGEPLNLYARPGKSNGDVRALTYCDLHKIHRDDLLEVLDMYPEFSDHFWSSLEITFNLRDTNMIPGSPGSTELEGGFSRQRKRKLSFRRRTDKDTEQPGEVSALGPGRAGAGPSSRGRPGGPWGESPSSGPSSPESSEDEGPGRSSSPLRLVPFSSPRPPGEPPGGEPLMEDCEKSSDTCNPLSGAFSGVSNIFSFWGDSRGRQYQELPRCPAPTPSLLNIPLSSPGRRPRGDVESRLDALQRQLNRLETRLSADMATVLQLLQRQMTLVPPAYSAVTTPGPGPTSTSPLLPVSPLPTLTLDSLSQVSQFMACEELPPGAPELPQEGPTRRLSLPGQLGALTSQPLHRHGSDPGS

Cc1n[nH]c(C)c1N1CCN(c2cc(C(=O)O)ccc2F)CC1 [listing 1 of 3 here]
Activity (Transthyretin [1]): Active | Activity (Transthyretin [2]): Active | Activity (Transthyretin [3]): Active | Activity (Mus musculus [4]): inactive | inhibition (Mus musculus [5]): Active | inhibition (Mus musculus [6]): Active | Activity (Transthyretin [7]): Active

Cc1n[nH]c(C)c1N1C[C@H]2CN(c3cc(C(=O)O)ccc3F)C[C@H]2C1
IC50 (Transthyretin [8]): 2.82 µM | IC50 [9]: > 3 µM

Cc1n[nH]c(C)c1N1CCN(c2cccc(C(=O)O)c2)CC1
IC50 [9]: > 30 µM

Cc1n[nH]c(C)c1N1CCN(c2cc(C(=O)O)ccc2C(F)(F)F)CC1
IC50 [9]: > 3 µM | solubility kinetic [10]: ≥ 200 µM | inhibition at 10 µM (CYP2C9): 17.1% | inhibition (INH) (Cytochrome P450 2C19): 2.3% | inhibition at 10 µM (CYP2D6): 5.9% | inhibition (INH) (Cytochrome P450 3A4): 14.8% | PPB [11]: 86%

Cc1n[nH]c(C)c1N1CCN(c2cc(F)cc(C(=O)O)c2)CC1
IC50 [9]: > 3 µM

Cc1n[nH]c(C)c1N1CCN(c2ccc(F)c(C(=O)O)c2)CC1
IC50 [9]: > 3 µM

Cc1n[nH]c(C)c1N1CCN(c2cc(-c3nn[nH]n3)ccc2F)CC1
IC50 [9]: > 3 µM | solubility kinetic [10]: ≥ 200 µM | CLH [12]: 18.4 µL/min/mg | Stability [13]: 71.4% | inhibition at 10 µM (CYP2C9): 26.3% | inhibition at 10 µM (CYP2C19): -4.8% | inhibition at 10 µM (CYP2D6): 0.8% | inhibition (INH) (Cytochrome P450 3A4): 18.9% | PPB [14]: 94%

Cc1n[nH]c(C)c1N1CCN(c2cc(C(=O)O)ccc2F)CC1 [listing 2 of 3 here]
inhibition in vivo at 25 mg/kg (Mus musculus [15]): 81%

O=C(O)c1ccc(F)c(N2CCN(c3ccccc3C(F)(F)F)CC2)c1
IC50 (Transthyretin [8]): 1.7 µM | IC50 [9]: > 3 µM

Cc1noc(C)c1N1CCN(c2cc(C(=O)O)ccc2F)CC1
IC50 [9]: > 3 µM

Cc1cc(F)c(N2CCN(c3c(C)n[nH]c3C)CC2)cc1C(=O)O
IC50 [9]: > 3 µM | solubility kinetic [10]: ≥ 200 µM | Stability [16]: 105% | inhibition at 10 µM (CYP2C9): 1.1% | inhibition at 10 µM (CYP2C19): -3% | inhibition at 10 µM (CYP2D6): 9.2% | inhibition (INH) (Cytochrome P450 3A4): 31.7% | PPB [11]: 87% | PPB [14]: 93%

O=C(O)c1ccc(F)c(N2CCN(c3nn[nH]n3)CC2)c1
IC50 (Transthyretin [8]): > 30 µM | IC50 [9]: > 3 µM

Cc1n[nH]c(C)c1N1CCN(c2cc(C(N)=O)ccc2F)CC1
IC50 [9]: > 3 µM

Cc1n[nH]c(C)c1N1CCN(c2cccc(C(=O)O)c2F)CC1
IC50 [9]: > 3 µM

Cc1n[nH]c(C)c1N1CCN(c2cc(C(=O)O)ccc2F)CC1 [listing 3 of 3 here]
IC50 [9]: > 3 µM | Stability [17]: 102% | inhibition at 10 µM (CYP2C9): 10.4% | inhibition at 10 µM (CYP2D6): 8.1% | inhibition at 10 µM (CYP3A4): -2.2% | PPB [11]: 83% | inhibition in vivo at 25 mg/kg (Mus musculus [18]): 66% | clearance [19]: 5.9 mL/min/kg | half-life [20]: 5.08 h | Vd [21]: 2.18 L/kg | AUC(0-t) [22]: 6210 ng·h/mL | AUC [23]: 6240 ng·h/mL | IC50 [24]: > 30 µM | Cmax [25]: 1560 ng/mL | half-life [26]: 5.38 h | AUC(0-t) [27]: 16000 ng·h/mL | AUC(0-inf) [28]: 16100 ng·h/mL | EC50 [29]: > 30 µM | C0 (in vivo): 1620 ng/mL

O=C(O)c1ccc2nc(-c3cc(Cl)cc(Cl)c3)oc2c1
IC50 [9]: > 30 µM | Activity (Transthyretin [2]): Active | Activity (Transthyretin [3]): Active

Cc1n[nH]c(C)c1N1CCN(c2cc(C(=O)O)ccc2Cl)CC1
IC50 [9]: > 3 µM | solubility kinetic [10]: ≥ 200 µM | inhibition at 10 µM (CYP2C9): 25.2% | inhibition (INH) (Cytochrome P450 2C19): 1.85% | inhibition at 10 µM (CYP2D6): 10% | inhibition (INH) (Cytochrome P450 3A4): 19.5% | PPB [14]: 89%

Cc1n[nH]c(C)c1N1CCC2(CCN(c3cc(C(=O)O)ccc3F)C2)C1 (racemic)
IC50 (Transthyretin [8]): 1.08 µM | IC50 [9]: > 3 µM

Cc1n[nH]c(C)c1N1CCN(c2cc(C(=O)O)ccc2I)CC1
IC50 [30]: 2.65 µM | IC50 (Transthyretin [8]): 0.19 µM

Cc1n[nH]c(C)c1N1CC2(CN(c3cc(C(=O)O)ccc3F)C2)C1
IC50 (Transthyretin [8]): > 30 µM | IC50 [9]: > 3 µM

Cc1ccc(C(=O)O)cc1N1CCN(c2c(C)n[nH]c2C)CC1
IC50 [9]: > 3 µM | solubility kinetic [10]: ≥ 200 µM | inhibition at 10 µM (CYP2C9): 56.2% | inhibition at 10 µM (CYP2C19): 0.06% | inhibition at 10 µM (CYP2D6): 7.34% | inhibition at 10 µM (CYP3A4): -5.2%

Cc1n[nH]c(C)c1CCCOc1cc(C(=O)O)ccc1F [ACORAMIDIS]
IC50 [9]: > 30 µM
